What is called pIC50 is −log10 of the IC50, conventionally taken in molar units.

Consider eleven molecules from ChEMBL document CHEMBL5523688, “Selective targeting of human TET1 by cyclic peptide inhibitors: Insights from biochemical profiling” (Bioorg Med Chem, 2024).

In assay [1] the target is Methylcytosine dioxygenase TET1 (Mus musculus, UniProt Q3URK3). The assay is described as follows: Inhibition of recombinant mouse TET1 catalytic domain (E1367 to V2039 residues) expressed in baculovirus expression system using 5-methylcytosine as substrate preincubated for 10 mins followed by substrate and DNA-cofactor addition measured after 9 mins by Alphascreen assay. Put shortly: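 Murine Tet1 catalytic domain (E1367–V2039, High Five baculovirus) at 2 nM was preincubated 10 min with inhibitor (1% DMSO) in HEPES 50 mM pH 7.3, NaCl 150 mM, BSA 0.1%, Tween-20 0.01%. Ascorbate 200 µM, Fe(II) 20 µM, 2OG 20 µM and 5mC ssDNA 10 nM were added; reaction ran 9 min, then EDTA-quenched. AlphaScreen anti-5hmC detection by luminescence.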
Chain of Methylcytosine dioxygenase TET1 (Mus musculus, UniProt Q3URK3) (Q3URK3 whole entry, the tested form may be a part): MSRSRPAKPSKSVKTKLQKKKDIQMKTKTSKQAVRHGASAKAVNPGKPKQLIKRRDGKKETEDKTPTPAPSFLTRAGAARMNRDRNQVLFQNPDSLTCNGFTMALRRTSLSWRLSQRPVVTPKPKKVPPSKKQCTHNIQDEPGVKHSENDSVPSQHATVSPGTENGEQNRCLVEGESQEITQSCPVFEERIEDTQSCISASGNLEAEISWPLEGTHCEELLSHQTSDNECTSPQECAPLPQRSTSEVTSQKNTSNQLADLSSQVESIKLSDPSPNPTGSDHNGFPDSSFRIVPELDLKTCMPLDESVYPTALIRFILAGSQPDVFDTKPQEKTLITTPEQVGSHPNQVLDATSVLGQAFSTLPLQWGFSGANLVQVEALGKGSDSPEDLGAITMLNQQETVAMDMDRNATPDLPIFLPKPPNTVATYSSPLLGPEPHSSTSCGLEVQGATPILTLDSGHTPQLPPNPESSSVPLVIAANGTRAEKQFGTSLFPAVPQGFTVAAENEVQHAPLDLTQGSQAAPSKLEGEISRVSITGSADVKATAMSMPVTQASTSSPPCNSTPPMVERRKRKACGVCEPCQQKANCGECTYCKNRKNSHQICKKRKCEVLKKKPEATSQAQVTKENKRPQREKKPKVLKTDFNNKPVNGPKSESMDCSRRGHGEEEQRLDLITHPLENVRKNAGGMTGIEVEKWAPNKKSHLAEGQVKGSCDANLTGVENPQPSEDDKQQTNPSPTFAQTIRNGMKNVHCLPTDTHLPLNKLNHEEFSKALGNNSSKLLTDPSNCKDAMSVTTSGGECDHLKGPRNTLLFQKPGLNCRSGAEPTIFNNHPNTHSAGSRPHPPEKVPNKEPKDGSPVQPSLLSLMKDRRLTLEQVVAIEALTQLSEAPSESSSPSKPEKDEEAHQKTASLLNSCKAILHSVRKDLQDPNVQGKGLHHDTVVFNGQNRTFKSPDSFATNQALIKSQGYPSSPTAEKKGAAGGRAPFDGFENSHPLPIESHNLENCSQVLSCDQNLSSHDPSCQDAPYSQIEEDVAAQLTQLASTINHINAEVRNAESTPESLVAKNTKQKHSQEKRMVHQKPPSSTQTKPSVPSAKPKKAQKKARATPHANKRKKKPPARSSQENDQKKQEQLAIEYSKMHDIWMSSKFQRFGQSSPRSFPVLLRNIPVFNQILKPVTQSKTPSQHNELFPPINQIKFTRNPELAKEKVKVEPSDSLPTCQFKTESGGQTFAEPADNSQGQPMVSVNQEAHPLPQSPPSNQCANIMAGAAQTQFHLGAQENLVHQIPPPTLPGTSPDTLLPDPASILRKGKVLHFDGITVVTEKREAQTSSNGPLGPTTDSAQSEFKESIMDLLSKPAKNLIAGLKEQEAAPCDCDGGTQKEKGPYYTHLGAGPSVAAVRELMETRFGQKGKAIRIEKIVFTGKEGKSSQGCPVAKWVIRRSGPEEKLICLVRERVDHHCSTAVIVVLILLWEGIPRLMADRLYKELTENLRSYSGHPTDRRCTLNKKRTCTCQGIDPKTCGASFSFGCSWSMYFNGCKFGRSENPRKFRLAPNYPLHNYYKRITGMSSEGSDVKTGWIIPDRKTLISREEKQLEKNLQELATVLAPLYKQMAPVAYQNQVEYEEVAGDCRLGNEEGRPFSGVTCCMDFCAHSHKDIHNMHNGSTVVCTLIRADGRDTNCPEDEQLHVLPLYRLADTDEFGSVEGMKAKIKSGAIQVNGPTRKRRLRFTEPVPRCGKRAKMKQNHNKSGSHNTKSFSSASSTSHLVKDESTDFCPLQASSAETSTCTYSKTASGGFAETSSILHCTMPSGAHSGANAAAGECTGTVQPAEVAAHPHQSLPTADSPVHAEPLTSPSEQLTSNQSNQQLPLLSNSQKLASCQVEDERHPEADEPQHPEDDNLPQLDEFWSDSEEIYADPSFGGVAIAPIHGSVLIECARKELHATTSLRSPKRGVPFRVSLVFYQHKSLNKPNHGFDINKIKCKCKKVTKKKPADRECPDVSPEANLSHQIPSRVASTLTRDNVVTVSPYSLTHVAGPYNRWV

In assay [2] the target is T1, Methylcytosine dioxygenase TET2 (Homo sapiens, UniProt Q6N021). Kind of assay: Inhibition of N-terminal His-tagged recombinant human TET2 catalytic domain LCIdel mutant (D1129 to G1936 residues with Y1481 to N1843 replaced by 3 x GGGGS linker) expressed in Escherichia coli BL21 (DE3) using 5-methylcytosine as substrate preincubated for 10 mins followed by substrate and DNA-cofactor addition measured after 12 mins by SPE-MS analysis.

Assay [3] deals with Methylcytosine dioxygenase TET3 (Homo sapiens, UniProt O43151). The assay is described as follows: Inhibition of recombinant human TET3 catalytic domain (E824 to I1795 residues) expressed in baculovirus infected Sf9 cells using 5-methylcytosine as substrate preincubated for 10 mins followed by substrate and DNA-cofactor addition measured after 10 mins by Alphascreen assay. Conditions: read-out: pIC50 (converted).
Chain of Methylcytosine dioxygenase TET3 (O43151 whole entry, the tested form may be a part): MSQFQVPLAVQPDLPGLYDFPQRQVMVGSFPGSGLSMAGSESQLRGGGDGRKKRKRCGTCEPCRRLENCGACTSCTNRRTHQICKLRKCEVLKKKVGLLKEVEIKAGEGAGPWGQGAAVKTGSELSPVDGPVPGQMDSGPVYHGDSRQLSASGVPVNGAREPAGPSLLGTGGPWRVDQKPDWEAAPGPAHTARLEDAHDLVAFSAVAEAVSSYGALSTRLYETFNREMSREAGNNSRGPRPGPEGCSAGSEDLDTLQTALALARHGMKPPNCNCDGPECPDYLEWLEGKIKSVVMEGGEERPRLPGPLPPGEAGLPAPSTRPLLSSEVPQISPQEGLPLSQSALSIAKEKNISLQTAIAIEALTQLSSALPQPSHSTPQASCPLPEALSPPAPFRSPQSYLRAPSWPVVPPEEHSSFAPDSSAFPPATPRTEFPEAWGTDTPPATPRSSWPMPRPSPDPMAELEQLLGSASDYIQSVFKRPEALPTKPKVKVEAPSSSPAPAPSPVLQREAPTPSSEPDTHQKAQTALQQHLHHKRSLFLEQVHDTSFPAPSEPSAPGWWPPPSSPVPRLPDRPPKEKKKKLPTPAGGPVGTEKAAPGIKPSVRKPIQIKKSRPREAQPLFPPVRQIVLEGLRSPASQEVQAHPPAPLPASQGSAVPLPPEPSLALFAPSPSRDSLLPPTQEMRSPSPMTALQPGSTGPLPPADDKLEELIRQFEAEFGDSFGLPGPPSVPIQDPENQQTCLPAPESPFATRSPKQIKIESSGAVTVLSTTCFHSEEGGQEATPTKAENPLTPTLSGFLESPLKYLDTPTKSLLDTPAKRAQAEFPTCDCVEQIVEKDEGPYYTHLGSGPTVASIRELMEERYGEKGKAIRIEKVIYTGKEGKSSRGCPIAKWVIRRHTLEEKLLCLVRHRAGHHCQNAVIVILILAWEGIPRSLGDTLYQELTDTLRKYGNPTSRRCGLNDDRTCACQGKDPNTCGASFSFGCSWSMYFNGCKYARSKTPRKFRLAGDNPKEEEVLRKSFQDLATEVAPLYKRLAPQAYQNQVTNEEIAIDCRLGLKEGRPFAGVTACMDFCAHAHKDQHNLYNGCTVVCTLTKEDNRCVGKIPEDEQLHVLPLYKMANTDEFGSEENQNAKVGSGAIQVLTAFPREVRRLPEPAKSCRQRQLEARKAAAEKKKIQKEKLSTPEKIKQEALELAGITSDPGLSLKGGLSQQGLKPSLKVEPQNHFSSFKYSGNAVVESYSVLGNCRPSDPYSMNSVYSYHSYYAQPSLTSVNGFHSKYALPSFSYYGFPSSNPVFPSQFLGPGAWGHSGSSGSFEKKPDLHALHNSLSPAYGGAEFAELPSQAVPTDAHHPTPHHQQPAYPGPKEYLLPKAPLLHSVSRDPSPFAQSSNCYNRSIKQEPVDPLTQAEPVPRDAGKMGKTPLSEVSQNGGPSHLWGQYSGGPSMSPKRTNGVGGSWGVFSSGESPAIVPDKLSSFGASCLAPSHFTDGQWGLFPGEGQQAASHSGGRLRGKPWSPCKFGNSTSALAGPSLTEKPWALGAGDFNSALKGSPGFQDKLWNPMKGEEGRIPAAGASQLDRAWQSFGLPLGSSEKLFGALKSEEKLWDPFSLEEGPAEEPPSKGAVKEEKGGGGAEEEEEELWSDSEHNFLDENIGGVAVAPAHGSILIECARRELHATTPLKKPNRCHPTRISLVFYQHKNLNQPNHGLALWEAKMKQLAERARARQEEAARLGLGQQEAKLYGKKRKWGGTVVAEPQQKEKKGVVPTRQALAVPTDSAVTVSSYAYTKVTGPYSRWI

Assay [4] relates to Methylcytosine dioxygenase TET2 (Homo sapiens), Q6N021 [UNDEFINED MUTATION]. Conditions: time 20.0 min.
For assay [5], the target named is Methylcytosine dioxygenase TET1 (Homo sapiens, UniProt Q8NFU7). The assay is described as follows: Inhibition of N-terminal 3xFlag-tagged recombinant human TET1 catalytic domain (E1418 to V2136 residues) expressed in baculovirus infected Sf9 cells using 5-methylcytosine as substrate preincubated for 10 mins followed by substrate and DNA-cofactor addition measured after 30 mins by Alphascreen assay. Conditions: read-out: pIC50 (converted). A digest of the protocol:
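TET1 catalytic domain (E1418–V2136, Sf9 baculovirus) at 2 nM was preincubated 10 min with inhibitor (1% DMSO) in HEPES 50 mM pH 7.3, 150 mM NaCl, 0.1% BSA, 0.01% Tween-20. Reaction was started with ascorbate 200 µM, Fe(II) 20 µM, 2OG 20 µM and 5mC ssDNA 10 nM, run 30 min, then EDTA-quenched. Anti-5hmC antibody with AlphaScreen beads, 45–60 min, luminescence read. Three independent replicates.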

Assay [6] concerns the target T1, Methylcytosine dioxygenase TET2. Kind of assay: Inhibition of N-terminal His-tagged recombinant human TET2 catalytic domain LCIdel mutant (D1129 to G1936 residues with Y1481 to N1843 replaced by 3 x GGGGS linker) expressed in Escherichia coli BL21 (DE3) using 5-methylcytosine as substrate preincubated for 10 mins followed by substrate and DNA-cofactor addition measured after 10 mins by Alphascreen assay. A general note: In Alpha technology, singlet oxygen from a donor bead excites a nearby acceptor bead.

Each structure is given as a SMILES string. Some results are limits rather than exact numbers.

For the molecule `CC[C@H](C)[C@@H]1NC(=O)[C@H](CO)NC(=O)[C@H](CCCNC(=N)N)NC(=O)[C@H](CC(C)C)NC(=O)[C@H](Cc2c[nH]cn2)NC(=O)[C@H](CC(C)C)NC(=O)[C@@H]2CCCN2C(=O)[C@H]([C@@H](C)CC)NC(=O)[C@@H](Cc2c[nH]c3ccccc23)NC(=O)CSC[C@@H](C(N)=O)NC(=O)[C@H](CO)NC(=O)[C@H](CCCNC(=N)N)NC(=O)CNC(=O)[C@H](CC(N)=O)NC(=O)[C@H](Cc2ccc(O)cc2)NC(=O)[C@H](C)NC(=O)[C@H](CC(C)C)NC1=O`, the IC50 in assay [1] was 27500 nM; in assay [3], 18200 nM; in assay [5], 692 nM. The pIC50 in assay [2] is reported as 4.85; in assay [6], 4.65. Moreover, the deltapIC50 in assay [4] was 0.2.

Consider `CC[C@H](C)[C@@H]1NC(=O)[C@H]([C@@H](C)CC)NC(=O)[C@@H](Cc2c[nH]c3ccccc23)NC(=O)CSC[C@@H](C(N)=O)NC(=O)[C@H](CCCNC(=N)N)NC(=O)[C@H](Cc2c[nH]c3ccccc23)NC(=O)[C@H](Cc2c[nH]c3ccccc23)NC(=O)[C@H]([C@@H](C)O)NC(=O)[C@H](Cc2ccc(O)cc2)NC(=O)[C@H](CC(N)=O)NC(=O)[C@H](Cc2c[nH]cn2)NC(=O)[C@H](Cc2ccc(O)cc2)NC1=O`, for which the IC50 was 933 nM in assay [1], 631 nM in assay [3] and 363 nM in assay [5]. For the same molecule, the pIC50 in assay [2] is 5.54; in assay [6], 6.08. This molecule displayed a deltapIC50 in assay [4] of -0.54.

With `CC[C@H](C)[C@@H]1NC(=O)[C@H](CCC(N)=O)NC(=O)[C@H](Cc2ccc(O)cc2)NC(=O)[C@H](Cc2ccc(O)cc2)NC(=O)[C@H]([C@@H](C)O)NC(=O)[C@H](CCCCN)NC(=O)[C@H](C(C)C)NC(=O)[C@H](CCCNC(=N)N)NC(=O)[C@H](Cc2ccc(O)cc2)NC(=O)[C@@H](Cc2ccc(O)cc2)NC(=O)CSC[C@@H](C(N)=O)NC(=O)[C@H](CO)NC(=O)[C@H](C(C)C)NC(=O)[C@H](Cc2ccc(O)cc2)NC(=O)[C@H](C(C)C)NC(=O)[C@H](Cc2ccc(O)cc2)NC(=O)[C@H]([C@@H](C)O)NC1=O`, the IC50 in assay [1] was 8710 nM; in assay [3], 6030 nM; in assay [5], 1350 nM. Further, the pIC50 in assay [2] was 5.5; in assay [6] it was 5.11. In assay [4], this molecule came in with a deltapIC50 of 0.39.

With `CC(C)C[C@@H]1NC(=O)[C@H](Cc2ccc(O)cc2)NC(=O)[C@H](Cc2c[nH]c3ccccc23)NC(=O)[C@@H](Cc2ccc(O)cc2)NC(=O)CSC[C@@H](C(N)=O)NC(=O)[C@H](Cc2ccccc2)NC(=O)[C@H](Cc2c[nH]c3ccccc23)NC(=O)[C@@H]2CCCN2C(=O)[C@H](C(C)C)NC(=O)[C@H](CCCNC(=N)N)NC(=O)[C@H](Cc2ccc(O)cc2)NC(=O)[C@H](CO)NC(=O)[C@@H]2CCCN2C1=O`, the figures for the IC50 in assay [1], in assay [3] and in assay [5] were 3470 nM, 2400 nM and 174 nM, respectively. For the same molecule, the pIC50 in assay [2] is listed as 5.19; in assay [6], 5.49. The molecule also came in with a deltapIC50 in assay [4] of -0.3.

Turning to `CC(C)[C@@H]1NC(=O)[C@@H]2CCCN2C(=O)[C@H](C)NC(=O)[C@@H](Cc2ccc(O)cc2)NC(=O)CSC[C@@H](C(N)=O)NC(=O)[C@H](Cc2c[nH]c3ccccc23)NC(=O)[C@H](Cc2c[nH]c3ccccc23)NC(=O)[C@H]([C@@H](C)O)NC(=O)[C@H](Cc2ccc(O)cc2)NC(=O)[C@H](CC(N)=O)NC(=O)[C@H](Cc2c[nH]c3ccccc23)NC(=O)[C@H](Cc2ccc(O)cc2)NC1=O`, the IC50 in assay [1] was 55000 nM; in assay [3], 46800 nM; in assay [5], 1860 nM. For the same molecule, the figures for the pIC50 in assay [2] and in assay [6] were 5.66 and 4.17, respectively. In addition, in assay [4], the deltapIC50 was 1.49.

As for `CC[C@H](C)[C@H](NC(=O)[C@H](CC(C)C)NC(=O)[C@@H](Cc1ccc(O)cc1)NC(C)=O)C(=O)N[C@@H](Cc1ccc(O)cc1)C(=O)N[C@@H](C)C(=O)N[C@@H](Cc1ccc(O)cc1)C(=O)N[C@@H](Cc1ccc(O)cc1)C(=O)N[C@H](C(=O)N[C@@H](Cc1c[nH]c2ccccc12)C(=O)N[C@@H](Cc1c[nH]c2ccccc12)C(=O)N[C@@H](CCC(=O)O)C(=O)N[C@@H](Cc1cnc[nH]1)C(=O)N[C@@H](CO)C(=O)N[C@@H](CS)C(N)=O)[C@@H](C)O`, the IC50 in assay [3] is 30900 nM; in assay [5], 70800 nM. Further, in assay [6], the pIC50 is below 4.

Regarding `CC[C@H](C)[C@@H]1NC(=O)[C@H](CCC(N)=O)NC(=O)[C@H](Cc2ccc(O)cc2)NC(=O)[C@H](Cc2ccc(O)cc2)NC(=O)[C@H]([C@@H](C)O)NC(=O)[C@H](CCCCN)NC(=O)[C@H](C(C)C)NC(=O)[C@H](CCCNC(=N)N)NC(=O)[C@H](Cc2ccc(O)cc2)NC(=O)[C@@H](Cc2ccc(O)cc2)NC(=O)CSC[C@@H](C(N)=O)NC(=O)[C@H](CO)NC(=O)[C@H](CC(C)C)NC(=O)[C@H](Cc2ccc(O)cc2)NC(=O)[C@H](C(C)C)NC(=O)[C@H](Cc2ccc(O)cc2)NC(=O)[C@H]([C@@H](C)O)NC1=O`, the IC50 in assay [1] is 4070 nM; in assay [3], 2690 nM; in assay [5] it was 794 nM. In addition, the negative-log IC50 (pIC50) amounted to 5.51 in assay [2] and 5.52 in assay [6]. This molecule also had a deltapIC50 in assay [4] of -0.01.

For the molecule `C[C@@H]1NC(=O)[C@H](Cc2ccccc2)NC(=O)[C@H](Cc2ccc(O)cc2)NC(=O)[C@H](Cc2ccc(O)cc2)NC(=O)[C@H](CCCNC(=N)N)NC(=O)[C@@H](Cc2ccc(O)cc2)NC(=O)CSC[C@@H](C(N)=O)NC(=O)[C@H](C)NC(=O)[C@H](Cc2c[nH]c3ccccc23)NC(=O)[C@H](Cc2c[nH]c3ccccc23)NC(=O)[C@H]([C@@H](C)O)NC(=O)[C@H](Cc2ccc(O)cc2)NC1=O`, the IC50 in assay [1] was 3630 nM; in assay [3] it was 2750 nM; in assay [5], 468 nM. Moreover, the values for the pIC50 in assay [2] and in assay [6] were ~ 5 and 5.52, respectively. The same molecule had a deltapIC50 in assay [4] of -0.5.

With `CC[C@H](C)[C@@H]1NC(=O)[C@H](Cc2c[nH]c3ccccc23)NC(=O)[C@H](Cc2c[nH]c3ccccc23)NC(=O)[C@H]([C@@H](C)O)NC(=O)[C@H](Cc2ccc(O)cc2)NC(=O)[C@H](CC(N)=O)NC(=O)[C@H](Cc2ccc(O)cc2)NC(=O)[C@H](Cc2ccc(O)cc2)NC(=O)[C@H](CC(C)C)NC(=O)[C@H](CCCCN)NC(=O)[C@@H](Cc2c[nH]c3ccccc23)NC(=O)CSC[C@@H](C(N)=O)NC1=O`, the IC50 was 1050 nM in assay [1], 692 nM in assay [3] and 603 nM in assay [5]. The pIC50 is recorded as 5.4 in assay [2] and 6.03 in assay [6]. The deltapIC50 in assay [4] is -0.63.

Turning to `C[C@@H]1NC(=O)[C@H](Cc2c[nH]c3ccccc23)NC(=O)[C@H](Cc2ccc(O)cc2)NC(=O)[C@H](Cc2ccc(O)cc2)NC(=O)[C@H](CCCCN)NC(=O)[C@H](CC(=O)O)NC(=O)[C@H]([C@@H](C)O)NC(=O)[C@@H](Cc2c[nH]c3ccccc23)NC(=O)CSC[C@@H](C(N)=O)NC(=O)[C@H](CO)NC(=O)[C@H](Cc2c[nH]c3ccccc23)NC(=O)[C@H](Cc2c[nH]c3ccccc23)NC(=O)[C@H]([C@@H](C)O)NC(=O)[C@H](Cc2ccc(O)cc2)NC1=O`, the IC50 in assay [1] is 4370 nM; in assay [3], 3550 nM; in assay [5], 794 nM. Moreover, the pIC50 in assay [2] was 4.62; in assay [6] it was 5.41. Moreover, the deltapIC50 in assay [4] was -0.79.

For `CC[C@H](C)[C@@H]1NC(=O)[C@@H](Cc2ccc(O)cc2)NC(=O)CSC[C@@H](C(N)=O)NC(=O)[C@H](CCCNC(=N)N)NC(=O)[C@H](Cc2c[nH]c3ccccc23)NC(=O)[C@H](Cc2c[nH]c3ccccc23)NC(=O)[C@H]([C@@H](C)O)NC(=O)[C@H](Cc2ccc(O)cc2)NC(=O)[C@H](Cc2ccc(O)cc2)NC(=O)[C@H](CCCNC(=N)N)NC(=O)[C@H](Cc2ccc(O)cc2)NC(=O)[C@H](C(C)C)NC1=O`, the IC50 in assay [1] is 1780 nM; in assay [3] it was 1380 nM; in assay [5], 269 nM. The pIC50 came out at 5.47 in assay [2] and 5.66 in assay [6]. This molecule also had a deltapIC50 in assay [4] of -0.19.
